Source: ChEMBL document CHEMBL4346727, “Synthesis and pharmacological evaluation of novel N-Mannich bases derived from 5,5-diphenyl and 5,5-di(propan-2-yl)imidazolidine-2,4-dione core” (Bioorg Med Chem Lett, 2019)
Active and inactive are the calls of the source. Unless noted, no cut-off for these calls is given here.

Columns and labels:
[1] = Neurotoxicity in Sprague-Dawley rat at 30 mg/kg, po measured after 2 hr by rotarod test; type: toxicity, organism-based; details: in vivo
Method in brief: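 Rats given one oral dose of 30 mg/kg and tested on the rotarod at 0.25, 0.5, 1, 2, 4 and 6 h.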

[2] = Neurotoxicity in ip dosed CD1 mouse and measured after 4 hrs by rotarod test; type: toxicity, organism-based; details: in vivo
Method in brief: (§1)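 Mice dosed intraperitoneally at 30, 100 and 300 mg/kg, then tested on the rotarod at 0.5 h and 4 h. The value recorded is the minimum dose at which neurotoxicity appeared. A dash means no neurotoxicity at the top dose of 300 mg/kg.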

[3] = Neurotoxicity in ip dosed CD1 mouse and measured after 0.5 hrs by rotarod test; type: toxicity, organism-based; details: in vivo; method in brief: as §1
[4] = tested on: Mus musculus; test: Anticonvulsant activity in CD1 mouse assessed as protection against subcutaneous pentylenetetrazole-induced seizures at 300 mg/kg, ip and measured after 0.5 hrs; type: functional, organism-based
Method in brief: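 Mice were screened after intraperitoneal doses of 30, 100 and 300 mg/kg in the maximal electroshock and subcutaneous pentylenetetrazole tests, examined at 0.5 and 4 h. The value recorded is the minimum dose showing activity. No activity up to 300 mg/kg is scored as absent.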

[5] = tested on: Mus musculus; test: Anticonvulsant activity in ip dosed CD1 mouse assessed as time to peak effect on protection against 50 mA current-induced seizures; type: functional
Method in brief: (§2)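 Median effective doses were quantified in the maximal electroshock, subcutaneous pentylenetetrazole and 6 Hz tests after intraperitoneal dosing in mice or oral dosing in rats, at the time of peak effect. ED50 values are reported with ranges in parentheses.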

[6] = Neurotoxicity in ip dosed CD1 mouse assessed as time to peak effect by rotarod test; type: toxicity, organism-based; details: in vivo
[7] = tested on: Rattus norvegicus; test: Anticonvulsant activity in po dosed Sprague-Dawley rat assessed as time to peak effect on protection against 32 mA current-induced seizure by 6 Hz psychomotor seizure test; type: functional
[8] = tested on: Mus musculus; test: Anticonvulsant activity in ip dosed CD1 mouse assessed as protection against 50 mA current-induced seizures; type: functional; method in brief: as §2
[9] = tested on: Rattus norvegicus; test: Anticonvulsant activity in po dosed Sprague-Dawley rat assessed as protection against 150 mA current-induced seizures; type: functional; method in brief: as §2
[10] = Neurotoxicity in po dosed Sprague-Dawley rat model by rotarod test; type: toxicity, organism-based; details: in vivo
Method in brief: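 Rats dosed orally; neurotoxicity scored on the rotarod. Screening used a fixed 30 mg/kg, with animals checked at 0.25, 0.5, 1, 2, 4 and 6 h; the reading is the number of four rats showing neurotoxicity. In quantitative runs, a median toxic dose (TD50, mg/kg) was determined after oral dosing at the time of peak effect.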

[11] = Protection index, ratio of TD50 for neurotoxicity in po dosed Sprague-Dawley rat by rotarod test to ED50 for anticonvulsant activity in po dosed Sprague-Dawley rat by maximal electroshock seizure test; type: toxicity, organism-based; details: in vivo, read-out: Ratio TD50/ED50
[12] = Protection index, ratio of TD50 for neurotoxicity in ip dosed CD1 mouse by rotarod test to ED50 for anticonvulsant activity in CD1 mouse by 6 Hz psychomotor seizure test; type: toxicity, organism-based; details: in vivo, read-out: Ratio TD50/ED50
[13] = tested on: Mus musculus; test: Antiallodynic activity in CD1 mouse assessed as reduction in oxaliplatin-induced neuropathic pain in early phase by measuring paw withdrawal force at 11 mg/kg, ip measured after 3 hrs by Von Frey test relative to untreated control; type: functional; design: scale not given: the % may be the effect or the level left
[14] = tested on: Mus musculus; test: Potency index, ratio of phenytoin ED50 to compound ED50 for anticonvulsant activity in ip dosed CD1 mouse by 6 Hz psychomotor seizure test; type: functional
[15] = Neurotoxicity in CD1 mouse at 50 mg/kg, ip measured after 2 hrs by rotarod test; details: in vivo
[16] = Neurotoxicity in CD1 mouse at 50 mg/kg, ip measured after 4 hrs by rotarod test; details: in vivo
[17] = Neurotoxicity in CD1 mouse at 25 mg/kg, ip measured after 2 hrs by rotarod test; details: in vivo
[18] = Neurotoxicity in CD1 mouse at 25 mg/kg, ip measured after 4 hrs by rotarod test; details: in vivo
[19] = tested on: Mus musculus; test: Anticonvulsant activity in CD1 mouse assessed as protection against 32 mA current-induced seizure at 50 mg/kg, ip measured after 1 hr by 6 Hz psychomotor seizure test
[20] = tested on: Mus musculus; test: Anticonvulsant activity in CD1 mouse assessed as protection against 32 mA current-induced seizure at 100 mg/kg, ip measured after 4 hrs by 6 Hz psychomotor seizure test
[21] = tested on: Mus musculus; test: Anticonvulsant activity in CD1 mouse assessed as protection against 32 mA current-induced seizure at 50 mg/kg, ip measured after 30 mins by 6 Hz psychomotor seizure test
[22] = tested on: Mus musculus; test: Anticonvulsant activity in CD1 mouse assessed as protection against 32 mA current-induced seizure at 100 mg/kg, ip measured after 30 mins by 6 Hz psychomotor seizure test

CN1CCN(CN2C(=O)NC(c3ccccc3)(c3ccccc3)C2=O)CC1
Activity [1]: Non-Toxic
MTC [2]: 100 mg/kg
minimal neurotoxic dose [3]: 100 mg/kg
MED [4]: inactive
Time [5]: 4 h
Time [6]: 1 h
Time [7]: 2 h
ED50 [8]: 11.1 mg/kg
ED50 [9]: 38.5 mg/kg
TD50 [10]: > 500 mg/kg
selectivity ratio [11]: > 13
selectivity ratio [12]: 6.19
Activity [13]: 53%
Ratio ED50 [14]: 5
Activity [15]: Non-Toxic
Activity [16]: Non-Toxic
Activity [17]: Non-Toxic
Activity [18]: Non-Toxic
Activity [19]: Active
Activity [20]: Active
Activity [21]: Active
Activity [22]: Active
